The assay relates to His6–FzmG. Description: O2 consumption, Hansatech O2 electrode. The conditions noted are these: alpha-KG 1 mM (saturating), Fe(II). In kind it is biochemical. The procedure, abridged: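 Apparent steady-state kinetics by Clark-type O2 electrode. Phosphonic acid substrate concentration varied; α-KG held at 1 mM (saturating). Enzyme held constant at 3.7 μM for most substrates and 9.25 μM for one. Reactions were started by adding enzyme. Initial O2-consumption rates were measured in triplicate. Km was taken from nonlinear Michaelis–Menten regression.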

Molecules are shown by their SMILES.

`O=P(O)(O)CCO` [2-HEP]: the Km (3.7 μM enzyme) was 210 ± 40 µM.

With `COC(=O)CP(=O)(O)O` [Me-PnA], the Km (3.7 μM enzyme) was 80 ± 20 µM.

On to `O=CCP(=O)(O)O` [PnAA], for which the Km (3.7 μM enzyme) was determined as 800 ± 300 µM.

For the compound `O=C(O)CP(=O)(O)O` [PnA], the Km (9.25 μM enzyme) is 8000 ± 1000 µM.

For orientation: Km means the concentration of substrate that gives half-maximal velocity.

The record behind these values is publication PMC4303578 (Chemical Science, 2014).
